Shown are actives, neighbours in structure and some others; about 1.7% of the full set was active somewhere.
DNMT1 inh – blocks human DNA methyltransferase DNMT1. DNMT1 molecular beacon, Hinp1I cleavage, fluorescence. inhibition (reported as % activation of signal), % at 10 µM. 360,000 tested, 0.83% active. AID 588458; in the data active = inhibition above about 50%
STEP inh – blocks human striatal-enriched tyrosine phosphatase; P54829; recombinant STEP, OMFP fluorogenic substrate, fluorescence; inhibition, % at 20 µM; 360,000 tested, 0.25% active; AID 588621;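 active = inhibition at 20 µM, scaled per plate between control wells, above about 37%, limit read from the data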;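 also: 0% = DMSO with enzyme and substrate and 100% = substrate only without enzyme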
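material = STEP tyrosine phosphatase | reagent = fluorogenic phosphatase substrate OMFP at 25 µM final | doses = single compound dose of 20 µM, 1% DMSO final | schedule = 20 min reaction, room temperature, in the dark | measured by = fluorescence, 480/540 nm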
Scp-1 inhibitor – Scp-1 (human) phosphatase inhibition; Q9GZU7; Recombinant Scp1, phosphopeptide, malachite green phosphate absorbance; inhibition, % at 20 µM; 340,000 tested, 0.88% active; AID 493091;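 active = inhibition above about 50% at 20 µM, limit read from the data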;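 also: plate controls were DMSO wells with enzyme for no effect and wells lacking enzyme for full effect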
Target sequence (Q9GZU7 76-261 limits assumed): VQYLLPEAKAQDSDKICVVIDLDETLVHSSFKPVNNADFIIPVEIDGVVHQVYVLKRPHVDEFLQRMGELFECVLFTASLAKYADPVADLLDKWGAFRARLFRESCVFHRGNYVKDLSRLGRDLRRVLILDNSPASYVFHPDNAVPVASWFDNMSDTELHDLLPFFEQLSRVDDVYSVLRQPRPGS
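System: SCP-1 catalytic domain; Reagent: Phospho 17-mer peptide substrate; Doses: one concentration, 20 µM, with 1.0% DMSO; Incubation: 45 min room-temperature reaction, 5 min colour, 30 min stabiliser; Signal: Phosphate-binding colour reagent, absorbance read at 630 nm.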
LMPTP inh – blocks human LMPTP phosphatase; P24666; recombinant LMPTP-A, OMFP fluorogenic substrate, fluorescence intensity; inhibition, % at 20 µM; 360,000 tested, 0.22% active; AID 651560;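 active = compounds that cut the enzyme signal by at least half of the control window in the single-dose screen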;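 also: plate controls were DMSO wells with enzyme plus substrate for no effect and substrate without enzyme for full effect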
Target sequence (P24666 whole entry, looked up): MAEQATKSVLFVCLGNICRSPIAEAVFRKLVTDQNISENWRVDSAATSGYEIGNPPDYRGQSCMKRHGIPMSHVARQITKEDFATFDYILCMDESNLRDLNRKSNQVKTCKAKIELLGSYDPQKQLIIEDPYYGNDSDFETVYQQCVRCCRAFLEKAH
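Assay system: LMPTP-A enzyme. Input: 0.625 nM LMPTP-A final. Probe or stimulus: 400 µM OMFP. Compound dosing: single 20 µM dose. Schedule: 50 min dark incubation at room temperature. Detection: fluorescence intensity of OMFP turnover product. Read-out: percent inhibition versus substrate-only and uninhibited controls. Benchmarks: no-enzyme low control, uninhibited high control.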
SUMO1-SIM PPI – alters human SUMO1 binding to SIM partners; SUMO1 binding to a labelled peptide, TR-FRET, 1 h; P63165; 360,000 tested, 0.33% active; inhibition, % at 20 µM; in the data active = inhibition above about 37%
Target sequence (P63165 whole entry, looked up): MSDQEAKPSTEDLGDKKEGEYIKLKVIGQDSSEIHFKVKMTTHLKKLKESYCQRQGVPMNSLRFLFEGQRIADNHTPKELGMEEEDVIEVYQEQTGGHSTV
Scp1 confirm – confirmation of human Scp-1 phosphatase inhibitors; shares compounds with Scp-1 inhibitor; recombinant SCP-1 catalytic domain, phosphate release, malachite green absorbance; inhibition, % at 20 µM; 2,500 tested, 61% active; AID 540281;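 also: plate controls were DMSO with enzyme for no effect and buffer wells lacking enzyme for full effect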
MG interference – colorimetric interference in Scp-1 counter-screen. shares compounds with Scp-1 inhibitor. Colorimetric interference counterscreen, malachite green absorbance 630 nm. apparent inhibition (interference), % at 20 µM. AID 540313. 2,500 tested, under 10 active;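 also: compounds added after enzyme reaction finished so only phosphate colour detection is probed; plate controls were DMSO wells with completed Scp-1 reaction for no effect and substrate wells lacking enzyme for full effect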
Scp-1 Tm shift – Scp-1 (human) binding by thermal shift. 1,500 tested, 25% active. Recombinant SCP1, Sypro Orange thermal shift Tm. thermal shift relative to vanadate control, % at 40 µM. shares compounds with Scp-1 inhibitor;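 active = substances whose mean melting-temperature shift, as a percentage of the reference inhibitor's shift, reaches about 5.3%, limit read from the data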;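 also: 0% = Tm of DMSO wells and 100% = Tm with sodium orthovanadate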
DNMT1 confirm – confirmation of human DNMT1 inhibitors. DNMT1 molecular beacon HinP1I cleavage, fluorescence. shares compounds with DNMT1 inh. inhibition, % at 10 µM. 2,300 tested, 8% active. AID 602385;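 active = average inhibition of at least 30% in the single-concentration confirmation test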
Beacon interf – counter-screen for DNMT1 inhibitors: spectral interference; activation (fluorescence interference), % at 10 µM; DNMT1 molecular beacon spectral interference counterscreen, fluorescence 485/520; 2,300 tested, 1% active; shares compounds with DNMT1 inh;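 active = activation of at least 30% at 10 µM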;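 also: DNMT1 catalytic domain with a HinP1I cleavage step and a FAM/dabcyl DNA beacon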
STEP conf – confirmation of human STEP phosphatase inhibitors. shares compounds with STEP inh. recombinant STEP, OMFP fluorogenic substrate, fluorescence. inhibition, % at 20 µM. 520 tested, 32% active. AID 623866; call rule not given here;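 also: 0% = enzyme with substrate plus DMSO and 100% = substrate without enzyme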
Active calls of the source: *; nt = no result given.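 The calls were made as follows, unless noted: active = inhibition of at least 30% at 20 µM; inactive = the rest.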

SMILES | DNMT1 inh | STEP inh | Scp-1 inhibitor | LMPTP inh | SUMO1-SIM PPI | Scp1 confirm | MG interference | Scp-1 Tm shift | DNMT1 confirm | Beacon interf | STEP conf
Cc1ccc2nc(/C(C#N)=C/c3ccc(-c4cccc([N+](=O)[O-])c4)o3)[nH]c2c1 | 83* | 94* | 90* | 44 | -5 | 73* | -1 | 11* | -1 | -4 | nt
O=C(O)CSc1sc(=S)sc1SCC(=O)O | -2 | 58* | 76* | 1 | -12 | 10 | -11 | nt | nt | nt | 14
CCCC1NC(=O)c2cccnc2-n2c1nc1ccc(Cl)cc1c2=O (configuration not stated) | 8 | -1 | nt | -1 | 1 | nt | nt | nt | nt | nt | nt
COc1ccc(NC(=O)NNC(=O)c2ccc(-c3ccccc3)cc2)cc1 | 48 | 40* | 88* | 29 | 15 | 46* | -14 | -15 | nt | nt | 21
CSCCC(NS(=O)(=O)c1ccc2c(c1)oc(=O)n2C)C(=O)NC1CCN(Cc2ccccc2)CC1 (configuration not stated) | -1 | -2 | -7 | 0 | 5 | nt | nt | nt | nt | nt | nt
COc1ccc(-n2nnnc2SCC(=O)Nc2cccc(O)c2)cc1 | 0 | -3 | -4 | 1 | 7 | nt | nt | nt | nt | nt | nt
COc1ccc(Cl)cc1S(=O)(=O)NCc1cccnc1 | 0 | 1 | 60* | 0 | 5 | -17 | -14 | nt | nt | nt | nt
COC(=O)[C@H](Cc1ccccc1)NC(=O)/C=C/[C@H]1O[C@@H](n2cc(C)c(=O)[nH]c2=O)C[C@@H]1O | 2 | -2 | nt | -2 | -2 | nt | nt | nt | nt | nt | nt
CCOC(=O)C1CCN(C(=S)NC(=O)c2cccs2)CC1 | 2 | -2 | -5 | -1 | -2 | nt | nt | nt | nt | nt | nt
COc1ccc2[nH]c3nc(SCC(=O)NNC(=O)c4ccc(OC)c(OC)c4)nnc3c2c1 | -3 | 6 | 4 | 1 | -4 | nt | nt | nt | nt | nt | nt
Cc1cc(C)c(NC(=O)CNC(=O)CSc2nnc(N)s2)c(C)c1 | 2 | -3 | -3 | 0 | 0 | nt | nt | nt | nt | nt | nt
O=C(O)c1ccc(/C=N/NC(=O)c2cc(-c3ccc4c5c(cccc35)CC4)n[nH]2)cc1 | 1 | 52* | 76* | 5 | 15 | 67* | -14 | -49 | nt | nt | -9
CC(C)CN1C(=O)C(=O)N(CC(=O)c2ccc[nH]2)C1=O | 1 | -2 | 0 | 2 | -3 | nt | nt | nt | nt | nt | nt
CC(C)(C)OC(=O)NCCCCCNC(=O)c1nc[nH]c1C(=O)NCCCCCNC(=O)OC(C)(C)C | 2 | 2 | -8 | -4 | -6 | nt | nt | nt | nt | nt | nt
O=[N+]([O-])c1ccc(C=NNC(=S)NN=Cc2ccc([N+](=O)[O-])cc2)cc1 | 88* | 96* | 88* | 75* | 92* | 55* | -14 | 12* | 1 | -12 | 8
O=C(N/N=C/c1cc(Br)c(Br)o1)c1cc2ccccc2o1 | 20 | 56* | 111* | 45 | 7 | 61* | -13 | -10 | nt | nt | 3
O=c1cc(-c2ccccc2)nc2nc(-c3ccco3)[nH]n12 | 104* | 86* | -1 | 51* | 54* | nt | nt | nt | -2 | 4 | 0
CCc1c(C)[nH]n(-c2ccc(Oc3ccccc3)c(S(=O)(=O)O)c2)c1=O | 66* | 53* | 79* | 1 | 13 | 80* | -1 | 2 | nt | nt | 36*
CCc1ccc(NC(=O)CS(=O)CC(=O)Nc2ccc(N3CCOCC3)cc2)cc1 (configuration not stated) | 45 | 72* | 79* | 63* | 25 | 88* | -14 | -10 | nt | nt | 6
O=C(N/N=C/c1ccc(OC(=O)c2cccs2)cc1)c1cccc(F)c1 | 64* | 43* | 95* | 68* | -2 | 77* | -16 | -31 | -1 | 4 | 28*
